Laboratory results taken from ChEMBL document CHEMBL1135482 (J Med Chem, 2002).
Blank lines part the entries; values can stand above or below the compound they belong to.

Tests used:
[1] = biological target: T1, Melatonin receptor type 1A (Homo sapiens, UniProt P48039); assay: Binding affinity on human melatonin receptor type 1A stably transfected in human embryonic kidney (HEK 293) using 2-[125I]iodomelatonin as radioligand.; type: cell-based, HEK293
[2] = biological target: T2, Melatonin receptor type 1B (Homo sapiens, UniProt P49286); assay: Binding affinity on human melatonin receptor type 1B stably transfected in human embryonic kidney (HEK 293) cells using 2-[125I]iodomelatonin as radioligand.; type: cell-based, HEK293
T2 sequence (P49286 whole entry): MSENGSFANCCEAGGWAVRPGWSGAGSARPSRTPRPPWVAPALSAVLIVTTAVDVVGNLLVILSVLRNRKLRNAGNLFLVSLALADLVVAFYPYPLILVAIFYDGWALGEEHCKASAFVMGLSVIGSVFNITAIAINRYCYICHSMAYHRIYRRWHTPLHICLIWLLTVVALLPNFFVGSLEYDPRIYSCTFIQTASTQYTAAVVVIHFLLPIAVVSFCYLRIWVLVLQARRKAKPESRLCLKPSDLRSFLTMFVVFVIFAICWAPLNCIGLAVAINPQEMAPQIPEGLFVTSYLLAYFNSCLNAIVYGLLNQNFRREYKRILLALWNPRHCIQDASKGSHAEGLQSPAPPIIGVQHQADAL

[3] = biological target: T2, Melatonin receptor type 1B; assay: Intrinsic activity at human Melatonin receptor type 1B evaluated on [35S]GTP-gamma-S, binding in Chinese hamster ovarian (CHO) cells; type: functional, cell-based
[4] = biological target: T3, Melatonin receptor type 1B (Homo sapiens) (UniProt P49286); assay: Antagonist potency determined against 3 nM melatonin for Melatonin receptor type 1B; type: functional
T3 sequence (whole entry): T2 sequence (P49286 whole entry)
Summary of the method: (§1)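 Antagonist mode of [³⁵S]GTPγS binding on membranes (20 µg/mL) of CHO cells stably expressing human MT₁ or MT₂. […] Incubation 1 h at room temperature, GF/B filtration. Nonspecific binding with 10 µM GTPγS.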

[5] = biological target: T1, Melatonin receptor type 1A; assay: Intrinsic activity evaluated on [35S]GTP -gamma-S binding in Chinese hamster ovarian (CHO) cells, stably expressing human Melatonin receptor type 1A; type: functional, cell-based
[6] = biological target: T1, Melatonin receptor type 1A; assay: Antagonist potency determined against 30 nM melatonin for Melatonin receptor type 1A; type: functional; summary of the method: as §1
[7] = biological target: T1, Melatonin receptor type 1A; assay: Intrinsic activity of Melatonin receptor type 1A evaluated on [35S]GTP-gamma-S, binding in Chinese hamster ovarian (CHO) cells; type: functional, cell-based

T1 sequence (P48039 whole entry): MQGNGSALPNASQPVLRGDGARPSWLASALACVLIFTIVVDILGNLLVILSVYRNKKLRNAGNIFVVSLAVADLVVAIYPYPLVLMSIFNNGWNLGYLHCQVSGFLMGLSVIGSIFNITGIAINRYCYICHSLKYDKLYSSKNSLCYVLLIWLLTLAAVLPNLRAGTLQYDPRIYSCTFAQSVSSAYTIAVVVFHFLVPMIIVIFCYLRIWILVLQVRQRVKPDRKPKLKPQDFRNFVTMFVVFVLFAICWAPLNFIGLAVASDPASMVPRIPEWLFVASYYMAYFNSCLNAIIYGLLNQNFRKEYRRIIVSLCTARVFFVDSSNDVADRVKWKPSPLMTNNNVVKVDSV

Structure (SMILES): C=CC(=O)NCCc1c(Cc2ccccc2)oc2ccc(OC)cc12
Ki [1]: 53.7 nM
Ki [2]: 0.69 nM

Structure (SMILES): COc1ccc2oc(Cc3cccc(Cl)c3)c(CCNC(C)=O)c2c1
Ki [1]: 7.19 nM
Ki [2]: 0.22 nM

Structure (SMILES): COc1ccc2oc(Cc3ccccc3)c(CCNC(=O)c3ccco3)c2c1
Ki [1]: 698 nM
Ki [2]: 36.7 nM

Structure (SMILES): COc1ccc2oc(Cc3cccnc3)c(CCNC(C)=O)c2c1
Ki [1]: 29 nM
Ki [2]: 3.53 nM

Structure (SMILES): CNC(=O)NCCc1c(-c2ccccc2)oc2ccc(OC)cc12
Ki [1]: 0.04 nM
Ki [2]: 0.04 nM

Structure (SMILES): CCCCCOc1ccc2oc(Cc3ccccc3)c(CCNC(C)=O)c2c1
Ki [1]: 42.7 nM
Ki [2]: 9.64 nM

Structure (SMILES): COc1ccc(Cc2oc3ccc(OC)cc3c2CCNC(C)=O)cc1
EC50 [3]: > 10000 nM
Kb [4]: 0.42 nM
EC50 [5]: > 10000 nM
Kb [6]: 35 nM
Ki [1]: 24 nM
Ki [2]: 0.5 nM

Structure (SMILES): COc1cccc(Cc2oc3ccccc3c2CCNC(C)=O)c1
Ki [1]: 229 nM
Ki [2]: 18.6 nM

Structure (SMILES): COc1cccc(Cc2oc3ccc(OC)cc3c2CCNC(C)=O)c1
EC50 [3]: 0.72 nM
Kb [4]: 1.65 nM
EC50 [5]: 37 nM
Kb [6]: 26 nM
Ki [1]: 40.6 nM
Ki [2]: 0.32 nM

Structure (SMILES): COc1ccc2oc(CC3CCCCC3)c(CCNC(C)=O)c2c1
EC50 [3]: 10 nM
Kb [4]: 7 nM
EC50 [5]: 481 nM
Kb [6]: 242 nM
Ki [1]: 66.4 nM
Ki [2]: 2.49 nM

Structure (SMILES): CC(=O)NCCc1c(Cc2ccccc2)oc2ccccc12
EC50 [3]: > 10000 nM
Kb [4]: 12 nM
EC50 [5]: > 10000 nM
Kb [6]: 27 nM
Ki [1]: 155 nM
Ki [2]: 10.6 nM

Structure (SMILES): CCCC(=O)NCCc1c(Cc2ccccc2)oc2ccc(OC)cc12
Ki [1]: 3.29 nM
Ki [2]: 0.2 nM

Structure (SMILES): CCc1ccc2oc(Cc3cccc(OC)c3)c(CCNC(C)=O)c2c1
EC50 [3]: 19 nM
Kb [4]: 18 nM
EC50 [5]: > 10000 nM
Kb [6]: 266 nM
Ki [1]: 288 nM
Ki [2]: 17 nM

Structure (SMILES): COc1ccc2oc(Cc3cccc(F)c3)c(CCNC(C)=O)c2c1
Ki [1]: 0.75 nM
Ki [2]: 0.23 nM

Structure (SMILES): C=CCC(=O)NCCc1c(-c2ccccc2)oc2ccc(OC)cc12
Ki [1]: 0.01 nM
Ki [2]: 0.02 nM

Structure (SMILES): COc1ccc2oc(Cc3cccc(C(F)(F)F)c3)c(CCNC(C)=O)c2c1
EC50 [3]: 1.26 nM
Kb [4]: 2.4 nM
EC50 [7]: > 10000 nM
Kb [6]: 89 nM
Ki [1]: 80 nM
Ki [2]: 1.17 nM

Structure (SMILES): C/C=C/C(=O)NCCc1c(-c2ccccc2)oc2ccc(OC)cc12
Ki [1]: 1.01 nM
Ki [2]: 0.21 nM

Structure (SMILES): COc1ccc2oc(Cc3ccccc3)c(CCNC(=O)CI)c2c1
Ki [1]: 8.67 nM
Ki [2]: 0.41 nM

Structure (SMILES): CC(=O)NCCc1c(Cc2ccccc2)oc2ccc(O)cc12
Ki [1]: 569 nM
Ki [2]: 79.9 nM

Further lines, results first:

Ki [1]: 31.5 nM
Ki [2]: 1.52 nM
Structure (SMILES): COc1ccc2oc(CCCc3ccccc3)c(CCNC(C)=O)c2c1

Ki [1]: 12.9 nM
Ki [2]: 1.7 nM
Structure (SMILES): COc1ccc2oc(-c3ccccc3)c(CCNC(=O)c3ccco3)c2c1

EC50 [3]: 0.39 nM
Kb [4]: 0.24 nM
EC50 [5]: 138 nM
Kb [6]: 57 nM
Structure (SMILES): C=CCC(=O)NCCc1c(Cc2cccc(OC)c2)oc2ccc(OC)cc12

EC50 [3]: 0.17 nM
Kb [4]: 0.16 nM
EC50 [5]: 25 nM
Ki [1]: 3.51 nM
Ki [2]: 0.06 nM
Structure (SMILES): C=CCC(=O)NCCc1c(Cc2ccccc2)oc2ccc(OC)cc12

Ki [1]: 8.2 nM
Ki [2]: 3.21 nM
Structure (SMILES): CCCCCCOc1ccc2oc(Cc3ccccc3)c(CCNC(C)=O)c2c1

Ki [1]: 84.5 nM
Ki [2]: 12.8 nM
Structure (SMILES): COc1ccc2oc(Cc3c(Cl)cccc3Cl)c(CCNC(C)=O)c2c1

Ki [1]: 55 nM
Ki [2]: 2.76 nM
Structure (SMILES): C=CC(=O)NCCc1c(Cc2cccc(OC)c2)oc2ccc(OC)cc12

Ki [1]: 0.02 nM
Ki [2]: 0.01 nM
Structure (SMILES): C=CC(=O)NCCc1c(-c2ccccc2)oc2ccc(OC)cc12

EC50 [3]: 0.41 nM
Kb [4]: 0.88 nM
EC50 [5]: > 10000 nM
Kb [6]: 26 nM
Ki [1]: 14.3 nM
Ki [2]: 0.34 nM
Structure (SMILES): COc1ccc2oc(Cc3ccccc3OC)c(CCNC(C)=O)c2c1

EC50 [3]: 0.096 nM
EC50 [5]: 0.17 nM
Ki [1]: 0.01 nM
Ki [2]: 0.02 nM
Structure (SMILES): COc1ccc2oc(-c3ccccc3)c(CCNC(C)=O)c2c1

Ki [1]: 476 nM
Ki [2]: 340 nM
Structure (SMILES): COc1ccc2oc(Cc3cc(C(F)(F)F)cc(C(F)(F)F)c3)c(CCNC(C)=O)c2c1

EC50 [3]: > 10000 nM
Kb [4]: 0.21 nM
EC50 [5]: 21 nM
Ki [2]: 0.05 nM
Structure (SMILES): COc1ccc2oc(Cc3ccccc3)c(CCNC(C)=O)c2c1

Ki [1]: 5.37 nM
Ki [2]: 0.35 nM
Structure (SMILES): CNC(=O)NCCc1c(Cc2ccccc2)oc2ccc(OC)cc12

Ki [1]: 64.4 nM
Ki [2]: 8.25 nM
Structure (SMILES): CCc1ccc2oc(Cc3ccccc3)c(CCNC(C)=O)c2c1
